From PubChem BioAssay
PHOSPHO1 block: blocks human PHOSPHO1 phosphatase activity. inhibition, % at 13.3 µM. 290,000 tested, 1.1% active. Q8TCT1. recombinant PHOSPHO1, absorbance phosphatase assay. AID 1565; in the data active = inhibition above about 60%
KCNK9 block: inhibitors of human KCNK9 two-pore domain potassium channel | B-score at 10 µM | HEK293 KCNK9, FluxOR thallium flux fluorescence; hits give low values | 310,000 tested, 1.2% active;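 active = ratio B-score over 3 SD below the library mean, with starting fluorescence within 5 SD of its mean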;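 note: negative B-score means less thallium flux so channel inhibition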
KCNK3 block: human KCNK3 channel inhibition, primary screen | 340,000 tested, 0.84% active | AID 602410 | O14649 | CHO-KCNK3 thallium flux, FluxOR fluorescence; hits give low values | B-score at 10 µM;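 active = B-score under library mean minus 4 SD, starting fluorescence ratio at most library mean plus 5 SD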;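 note: more negative B-score means stronger inhibition of thallium flux through KCNK3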
hERG protect: compounds protecting human hERG from proarrhythmic drug block | Q12809 | CHO-hERG, FluxOR thallium flux, dofetilide IC70 present | activation (rescue from dofetilide block), less the hit threshold, % at 10 µM | 310,000 tested, 0.51% active | AID 1511;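 active = activation above the mean of controls blocked by dofetilide plus 5 SD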;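 note: thallium influx through hERG after potassium depolarization seen as dye fluorescence rise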
KCNQ1 act: potentiates or activates the human KCNQ1 potassium channel. AID 2648. B-score at 10 µM. P51787. CHO-K1 KCNQ1, thallium flux FluxOR fluorescence; hits give high values. 310,000 tested, 0.35% active;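 active = fluorescence ratio B-score, a plate-corrected score, at least three library SD, with initial intensity B-score within 5 SD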
Target sequence (P51787 whole entry, looked up): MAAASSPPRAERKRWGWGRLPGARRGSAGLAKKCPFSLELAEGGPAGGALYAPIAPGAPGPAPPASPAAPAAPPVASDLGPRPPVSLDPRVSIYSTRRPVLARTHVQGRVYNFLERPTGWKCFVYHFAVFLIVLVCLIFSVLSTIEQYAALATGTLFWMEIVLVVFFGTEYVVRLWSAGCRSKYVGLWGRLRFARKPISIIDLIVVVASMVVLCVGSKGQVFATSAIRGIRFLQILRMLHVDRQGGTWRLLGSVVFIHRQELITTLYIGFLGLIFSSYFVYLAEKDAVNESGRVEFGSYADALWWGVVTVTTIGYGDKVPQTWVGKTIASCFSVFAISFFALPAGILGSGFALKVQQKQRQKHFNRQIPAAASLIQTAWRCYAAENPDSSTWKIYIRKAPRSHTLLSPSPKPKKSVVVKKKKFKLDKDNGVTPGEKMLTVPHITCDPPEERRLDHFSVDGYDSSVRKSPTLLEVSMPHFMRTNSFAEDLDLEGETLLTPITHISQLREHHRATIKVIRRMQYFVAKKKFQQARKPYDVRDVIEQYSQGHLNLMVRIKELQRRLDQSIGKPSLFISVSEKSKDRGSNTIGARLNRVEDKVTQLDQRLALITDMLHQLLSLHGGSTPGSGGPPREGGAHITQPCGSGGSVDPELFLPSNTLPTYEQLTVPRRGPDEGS
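Test system: CHO-K1 cells stably expressing KCNQ1 / Medium: assay buffer / Also added: depolarizing K+/Tl+ stimulus, K2SO4 and Tl2SO4 each 12.5 mM in 5x stock / Incubation: 90 min dye loading and 20 min compound exposure, both at room temperature / Signal: thallium influx via FluxOR fluorescence, kinetic imaging / Evaluation: B score of baseline-normalized fluorescence ratio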
KCNQ1 inh: inhibitors of human KCNQ1 potassium channel; B-score at 10 µM; 310,000 tested, 1.3% active; P51787; CHO-K1 KCNQ1, FluxOR thallium flux fluorescence; hits give high values;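 active = compounds whose thallium flux B-score, printed positive for inhibition, exceeds three library SD while starting fluorescence stays within three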;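 note: channel opened by potassium depolarization with thallium stimulus after 20 min compound exposure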
KCNK9 block conf: human KCNK9 inhibitor confirmation | AID 492992 | shares compounds with KCNK9 block | HEK293 KCNK9 cells, FluxOR thallium flux fluorescence | inhibition, % at 10 µM | 4,900 tested, 43% active;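 active = thallium signal inhibited by more than 5 SD of the compound-free buffer control wells, on both duplicate plates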;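 note: 0% = assay buffer control wells without compound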
Kir21 sel: mouse Kir2.1 off-target activity of KCNK9 modulators. 4,900 tested, 4% active. shares compounds with KCNK9 block. inhibition, % at 10 µM. AID 492993. Kir2.1 cells, FluxOR thallium flux fluorescence;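 active = thallium signal drop more than 5 SD beyond the mean of the no-compound control wells, seen in both duplicate plates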;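 note: signal is fluorescence rise after thallium addition divided by baseline fluorescence; plate controls were assay buffer only for no effect and full block by chlorpromazine control for full effect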
HEK293 Tl ctr: second counter-screen for KCNK9 modulators: effect in non-induced cells; non-induced KCNK9-HEK293, FluxOR thallium flux; AID 492997; shares compounds with KCNK9 block; 4,900 tested, 40% active; inhibition, % at 10 µM;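 active = thallium signal drop beyond 5 SD of the untreated control mean, on both duplicate plates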;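 note: plate controls were buffer only IC0 wells for no effect and SID17386958 at its maximal inhibitory level for full effect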
* = called active by the depositor; i = inactive; . = no result shown; ! = not confirmed by another sample. Only some compounds are listed: those with a hit (about 4% of all), similar ones and a draw of the others.

SMILES	PHOSPHO1 block	KCNK9 block	KCNK3 block	hERG protect	KCNQ1 act	KCNQ1 inh	KCNK9 block conf	Kir21 sel	HEK293 Tl ctr
O=c1oc2ccccc2cc1-c1csc(NN=C2CCCCC2)n1	-121.7	i	i	-7.4	i	i	i	i	i
Cc1ccsc1/C=N/N1CCN(C2c3ccccc3-c3ccccc32)CC1	27.0	i	i	-5.0	i	i	i	i	27.0%*
CCOC(=O)Cc1ccc(NC(=O)c2cccc([N+](=O)[O-])c2)cc1	37.8	i	i	1.7	i	i	.	.	.
COc1ccc(CCNC(=O)C/C(C)=N/NC(=O)c2ccc([N+](=O)[O-])cc2Cl)cc1OC	32.0	i	i	-13.1	i	i	.	.	.
Cn1c(N)c(C(=O)COC(=O)c2ccc(C(F)(F)F)cc2)c(=O)n(C)c1=O	.	.	i	.	.	.	.	.	.
O=C1CSC(c2ccccn2)N1c1ccccc1F (stereo unspecified)	-15.8	i	i	-11.8	i	i	.	.	.
Oc1cc(-c2ccccc2)c2ccccc2c1	3.2	-10.6*	i	-16.7	i	8*	49.0%*	i	34.5%*
Cc1ccc(OCC(=O)NC(=S)Nc2cccc(C)n2)cc1	-13.2	i	i	-5.9	i	i	.	.	.
COc1ccccc1/C=C(/CC(=O)NCc1ccccc1)c1nc2ccccc2s1	-21.4	-9.68*	i	-15.9	i	i	70.5%*	i	i
O=C(Nc1ccccc1Cl)c1cccc(COc2cc(Cl)ccc2Cl)c1	16.4	-10.9*	i	-3.9	i	i	30.0%*	i	i
O=C(Nc1ccccc1)Nc1sccc1-c1nc2ccccc2s1	-7.0	i	i	-9.6	i	i	.	.	.
C=CC[n+]1c(-c2ccc(Cl)cc2Cl)csc1Nc1c(C)n(C)n(-c2ccccc2)c1=O	3.5	i	i	-19.7	i	i	i	i	i
Cc1cc(C)cc(NC(=O)CN2C(=O)COc3ccc(S(=O)(=O)N4CCCC4)cc32)c1	18.1	i	i	-5.4	i	i	.	.	.
O=C(NC(=S)Nc1ccc(Br)c(Cl)c1)C1CC1	40.8	i	i	-8.7	i	i	.	.	.
CCc1nc2cc3sc(CC)nc3cc2s1	-18.8	i	i	-1.4	i	i	.	.	.
NC(=NCCCCCCN=C(N)/N=C(\N)Nc1ccc(Cl)cc1)/N=C(\N)Nc1ccc(Cl)cc1	-0.5	-10.2*	i	-5.0	12*!	i	50.5%*	38.5%*	i
Cc1ccc2[nH]c(O)c(N=NC(N)=S)c2c1	7.8	i	i	-8.4	i	i	.	.	.
CC(Oc1ccccc1)C(=O)OCC(=O)Nc1sccc1C(N)=O (stereo unspecified)	.	.	i	.	.	.	.	.	.
O=c1c2ccccc2c(-c2cccc(C(F)(F)F)c2)nn1-c1ccccc1	24.6	-8.83*	i	-11.0	i	i	37.5%*	i	43.0%*
Cc1ccc(S(=O)(=O)Oc2ccc(/C=C3/C(=N)N4C(=NC3=O)SN=C4S(C)(=O)=O)cc2)cc1	49.0	i	i	-12.8	i	i	.	.	.
O=C(Cc1coc2cc3c(cc12)CCC3)OCc1cc(=O)n2c(n1)sc1ccccc12	15.2	i	i	-15.9	i	i	i	i	i
CCNC(=S)NNC(=O)c1cc(-c2cccc(OCC)c2)nc2ccccc12	42.7	i	i	-16.4	i	i	.	.	.
CC1CCC(C(C)C)C(OC(=O)COC(=O)c2ccc(N)cc2)C1 (stereo unspecified)	-1.8	i	i	-3.0	i	i	i	i	i
O=C(CSc1ccc2ccccc2n1)N1CCC(c2noc3ccc(F)cc23)CC1	5.7	-9.02*	i	-9.2	i	i	i	i	i
Cc1ccc(-c2csc3ncnc(N4CCN(c5ccccc5O)CC4)c23)cc1	29.0	i	i	-10.9	i	i	.	.	.
SMILES	PHOSPHO1 block	KCNK9 block	KCNK3 block	hERG protect	KCNQ1 act	KCNQ1 inh	KCNK9 block conf	Kir21 sel	HEK293 Tl ctr
Cc1ccc(C(C)C)c(OC(=O)/C=C/c2ccccc2)c1	-7.7	i	i	-19.5	i	i	i	i	i
CC1(C)Cc2c(C#N)c(NCc3ccco3)nc(-c3ccco3)c2CO1	-6.1	i	i	-10.3	i	i	.	.	.
CCc1nnc(NC(=O)Cn2c(=O)oc3ccccc32)s1	16.0	i	i	0.1	i	i	.	.	.
Cc1ccc(-c2nn(C(C)(C)C)c3ncnc(NS(=O)(=O)c4ccc([N+](=O)[O-])cc4)c23)cc1	48.0	i	i	-10.6	i	i	i	i	i
O=[N+]([O-])c1ccccc1N(S(=O)(=O)c1ccccc1)S(=O)(=O)c1ccccc1	.	.	i	.	.	.	.	.	.
CCn1c(C)c(C(C)=O)c(N2CCN(c3ccccc3)CC2)nc1=S	30.5	i	i	-8.3	i	i	.	.	.
O=C(Nc1nnc(C2CCCC2)s1)C1CCC1	8.6	i	i	-5.8	i	i	.	.	.
O=C(CCn1cnc2ccccc21)N/N=C/c1ccccc1O	12.3	i	i	-6.6	i	i	.	.	.
O=C(NCC(c1ccco1)N1CCc2ccccc21)C(=O)Nc1ccc(F)cc1F (stereo unspecified)	.	-13.6*	i	-7.7	i	i	32.5%*	i	27.0%*
O=C(Cc1sc(Nc2ccccc2)nc1-c1ccccc1)NCc1ccccc1	-13.9	-9.16*	i	-5.5	i	i	62.5%*	i	31.0%*
COc1cc(/C=N/Nc2nncc3ccccc23)cc(OC)c1OC	15.6	i	i	-4.4	i	i	.	.	.
COc1ccc(/C=N\NC(=O)c2ccc(=O)[nH]n2)cc1O	-13.9	i	i	-5.3	i	i	.	.	.
O=C(c1ccccc1)N1CCN=C1SCc1ccc([N+](=O)[O-])cc1	1.1	i	i	-3.0	i	i	.	.	.
COc1ccc(NC2CCCN(C(=O)CCc3cn[nH]c3)C2)cc1 (stereo unspecified)	32.7	i	i	-6.7	i	i	.	.	.
Cc1sc(NC(=O)c2cc(-c3ccc(Cl)cc3)nc3ccccc23)c(C(N)=O)c1C	19.4	i	i	-11.6	i	i	.	.	.
CCOC(=O)N1CCN(c2ncnc3scc(-c4ccc(Cl)cc4)c23)CC1	43.7	i	i	-4.2	i	i	.	.	.
